Test [1] concerns the target T1, Androgen receptor (Homo sapiens, UniProt P10275).
T1 sequence (P10275 whole entry): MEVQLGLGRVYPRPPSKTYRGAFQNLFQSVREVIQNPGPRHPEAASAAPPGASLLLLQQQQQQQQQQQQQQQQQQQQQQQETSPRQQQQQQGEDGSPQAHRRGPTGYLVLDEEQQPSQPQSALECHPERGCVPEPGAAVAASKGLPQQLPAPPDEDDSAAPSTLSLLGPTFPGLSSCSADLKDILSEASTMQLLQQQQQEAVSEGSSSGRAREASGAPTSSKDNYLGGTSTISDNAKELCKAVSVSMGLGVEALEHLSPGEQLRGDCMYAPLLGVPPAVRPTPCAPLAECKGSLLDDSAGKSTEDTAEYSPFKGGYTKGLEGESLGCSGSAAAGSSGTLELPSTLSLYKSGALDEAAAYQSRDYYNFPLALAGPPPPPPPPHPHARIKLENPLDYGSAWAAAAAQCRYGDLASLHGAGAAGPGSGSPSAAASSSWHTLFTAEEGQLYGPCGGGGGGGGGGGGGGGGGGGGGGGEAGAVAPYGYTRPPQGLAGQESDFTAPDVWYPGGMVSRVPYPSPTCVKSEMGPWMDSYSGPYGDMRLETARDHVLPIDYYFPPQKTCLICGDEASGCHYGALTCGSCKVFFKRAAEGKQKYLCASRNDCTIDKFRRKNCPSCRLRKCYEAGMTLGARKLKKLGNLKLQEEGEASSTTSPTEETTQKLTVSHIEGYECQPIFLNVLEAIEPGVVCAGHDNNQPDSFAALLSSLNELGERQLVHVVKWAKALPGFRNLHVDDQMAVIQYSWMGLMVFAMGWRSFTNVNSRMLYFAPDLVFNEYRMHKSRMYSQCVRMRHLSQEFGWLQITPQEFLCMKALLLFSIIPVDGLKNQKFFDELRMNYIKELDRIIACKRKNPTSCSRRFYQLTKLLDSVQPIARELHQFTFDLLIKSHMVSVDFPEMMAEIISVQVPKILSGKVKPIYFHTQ
As to the kind of experiment: Inhibition of androgen receptor in human LNCaP cells assessed as inhibition of prostate-specific antigen secretion into media after 3 days. It counts as cell-based.

Test [2] has as its system T2, Androgen receptor (Homo sapiens), P10275 [Q592D].
T2 sequence (whole entry): T1 sequence (P10275 whole entry) with Q592D
As to the kind of experiment: Inhibition of human androgen receptor Q592D mutant expressed in human PC3 cells assessed as inhibition of transcription activity after 24 hrs by luciferase reporter gene assay. It counts as cell-based. The note with it: PC-3. An outline of the steps: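 PC3 cells were starved 5 days in RPMI 1640 with 5% charcoal-stripped serum and seeded at 5000 cells/well. After 24 h they were cotransfected with AR-V7 or hAR mutant plasmid plus 50 ng ARR3tk-luciferase. At 48 h post-transfection, compounds were added for 24 h with 0.1 nM R1881. Luminescence was read from passive-lysis-buffer lysates; mutant tests used 10 μM.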

Test [3] concerns the target T3, Progesterone receptor (Homo sapiens) (UniProt P06401).
T3 sequence (whole entry): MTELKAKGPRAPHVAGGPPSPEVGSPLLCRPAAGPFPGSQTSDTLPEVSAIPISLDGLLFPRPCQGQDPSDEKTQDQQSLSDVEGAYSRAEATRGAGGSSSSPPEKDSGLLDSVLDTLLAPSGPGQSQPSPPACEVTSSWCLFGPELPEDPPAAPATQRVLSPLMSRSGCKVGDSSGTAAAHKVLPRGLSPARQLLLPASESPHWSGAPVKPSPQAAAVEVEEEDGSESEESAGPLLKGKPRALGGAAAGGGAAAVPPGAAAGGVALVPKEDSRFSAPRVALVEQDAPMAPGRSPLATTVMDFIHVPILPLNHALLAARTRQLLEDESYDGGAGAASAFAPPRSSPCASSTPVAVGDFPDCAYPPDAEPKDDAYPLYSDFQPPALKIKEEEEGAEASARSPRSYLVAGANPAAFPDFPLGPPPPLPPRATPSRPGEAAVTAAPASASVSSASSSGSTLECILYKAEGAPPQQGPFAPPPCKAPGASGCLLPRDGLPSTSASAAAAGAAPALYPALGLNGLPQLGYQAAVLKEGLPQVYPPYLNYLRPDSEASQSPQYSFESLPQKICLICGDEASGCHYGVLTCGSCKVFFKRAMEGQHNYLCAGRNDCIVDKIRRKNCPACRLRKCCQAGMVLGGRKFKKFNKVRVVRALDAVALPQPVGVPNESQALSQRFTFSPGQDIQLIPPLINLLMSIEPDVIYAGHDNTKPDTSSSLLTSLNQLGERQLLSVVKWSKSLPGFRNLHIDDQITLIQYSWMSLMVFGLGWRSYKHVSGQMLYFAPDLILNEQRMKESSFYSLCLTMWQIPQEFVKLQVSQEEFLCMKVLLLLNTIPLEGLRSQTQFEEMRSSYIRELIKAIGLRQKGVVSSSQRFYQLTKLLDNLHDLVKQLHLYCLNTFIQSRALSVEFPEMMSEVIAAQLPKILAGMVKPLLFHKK
In words: Inhibition of progesterone receptor (unknown origin) transcriptional activity at […]. An outline of the steps: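 PC3 cells were starved 5 days in RPMI 1640 with 5% charcoal-stripped serum. They were cotransfected with GR or PR plasmid plus 50 ng ARR3tk-luciferase, and 48 h later treated with compound for 24 h. Stimulation was 1 nM dexamethasone (GR) or progesterone (PR). Luciferase luminescence was read from cell lysates.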

Numbering of substitutions follows the chain as printed. Calls of active or inactive are those of the source. The rule behind the calls is not given here.

In the case of `Brc1ncn(-c2csc(N3CCOCC3)n2)c1Br`, the IC50 – broadly, the midpoint of a concentration-inhibition curve – in test [1] was 170 nM. Also, the inhibition result in test [2] and in test [3] was “inactive” each time.

With `c1ccc(-c2csc(N3CCOCC3)n2)cc1`, in test [1], the IC50 stood at 280 nM. Further, the inhibition entry in test [2] and in test [3] was “inactive” each time.

These data come from ChEMBL document CHEMBL3352043, “Discovery of small-molecule inhibitors selectively targeting the DNA-binding domain of the human androgen receptor” (J Med Chem, 2014).
